Test results reported in ChEMBL document CHEMBL3046033, “Design, synthesis, crystal structure analysis, and insecticidal evaluation of phenylazoneonicotinoids” (2011).

Key:
Format in all cases: functional
Aphis craccivora [1] = experiment: Insecticidal activity against Aphis craccivora (cowpea aphid) assessed as mortality after 24 hr by leaf-dip method
Procedure, shortened: (§1)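 Test solutions were made by dissolving compounds in N,N-dimethylformamide and diluting with water containing Triton X-100 (0.1 mg/L), giving a series of 500.0, 250.0 and 125.0 mg/L plus other concentrations for the cowpea aphid (Aphis craccivora) bioassay.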

Aphis craccivora [2] = experiment: Insecticidal activity against Aphis craccivora (cowpea aphid) assessed as mortality at 125 mg/L after 24 hr by leaf-dip method; procedure, shortened: as §1
Aphis craccivora [3] = experiment: Insecticidal activity against Aphis craccivora (cowpea aphid) assessed as mortality at 500 mg/L after 24 hr by leaf-dip method; procedure, shortened: as §1
Aphis craccivora [4] = experiment: Insecticidal activity against Aphis craccivora (cowpea aphid) assessed as mortality at 250 mg/L after 24 hr by leaf-dip method; procedure, shortened: as §1

Cc1cccc(C)c1/N=N/C(=C1/NCCN1Cc1cnc(Cl)s1)[N+](=O)[O-]
LC50 (Aphis craccivora [1]): 3.5 µM | mortality at 125 µg/mL (Aphis craccivora [2]): 100% | mortality at 500 µg/mL (Aphis craccivora [3]): 100% | mortality at 250 µg/mL (Aphis craccivora [4]): 100%

COc1ccccc1/N=N/C(=C1/NCCN1Cc1ccc(Cl)nc1)[N+](=O)[O-]
mortality at 125 µg/mL (Aphis craccivora [2]): 35.5% | mortality at 500 µg/mL (Aphis craccivora [3]): 91% | mortality at 250 µg/mL (Aphis craccivora [4]): 76%

O=[N+]([O-])C(/N=N/c1ccccc1Cl)=C1\NCCN1Cc1ccc(Cl)nc1
mortality at 500 µg/mL (Aphis craccivora [3]): 7.1%

O=[N+]([O-])C(/N=N/c1ccccc1I)=C1\NCCN1Cc1ccc(Cl)nc1
mortality at 500 µg/mL (Aphis craccivora [3]): 0%

O=[N+]([O-])C(/N=N/c1ccccc1F)=C1\NCCN1Cc1ccc(Cl)nc1
mortality at 500 µg/mL (Aphis craccivora [3]): 13%

COc1ccc(/N=N/C(=C2/NCCN2Cc2ccc(Cl)nc2)[N+](=O)[O-])cc1
mortality at 500 µg/mL (Aphis craccivora [3]): 47.5%

CCc1cccc(CC)c1/N=N/C(=C1/NCCN1Cc1ccc(Cl)nc1)[N+](=O)[O-]
LC50 (Aphis craccivora [1]): 2.8 µM | mortality at 125 µg/mL (Aphis craccivora [2]): 100% | mortality at 500 µg/mL (Aphis craccivora [3]): 100% | mortality at 250 µg/mL (Aphis craccivora [4]): 100%

Cc1cccc(C)c1/N=N/C(=C1/NCCN1Cc1ccc(Cl)nc1)[N+](=O)[O-]
LC50 (Aphis craccivora [1]): 4.26 µM | mortality at 125 µg/mL (Aphis craccivora [2]): 100% | mortality at 500 µg/mL (Aphis craccivora [3]): 100% | mortality at 250 µg/mL (Aphis craccivora [4]): 100%

O=[N+]([O-])C(/N=N/c1ccc(F)cc1)=C1\NCCN1Cc1ccc(Cl)nc1
LC50 (Aphis craccivora [1]): 37.2 µM | mortality at 125 µg/mL (Aphis craccivora [2]): 100% | mortality at 500 µg/mL (Aphis craccivora [3]): 100% | mortality at 250 µg/mL (Aphis craccivora [4]): 100%

COc1cccc(OC)c1/N=N/C(=C1/NCCN1Cc1ccc(Cl)nc1)[N+](=O)[O-]
LC50 (Aphis craccivora [1]): 9.9 µM | mortality at 125 µg/mL (Aphis craccivora [2]): 100% | mortality at 500 µg/mL (Aphis craccivora [3]): 100% | mortality at 250 µg/mL (Aphis craccivora [4]): 100%

Cc1ccc(/N=N/C(=C2/NCCN2Cc2ccc(Cl)nc2)[N+](=O)[O-])cc1C
mortality at 500 µg/mL (Aphis craccivora [3]): 19.7%

CC(C)c1cccc(C(C)C)c1/N=N/C(=C1/NCCN1Cc1ccc(Cl)nc1)[N+](=O)[O-]
LC50 (Aphis craccivora [1]): 13.8 µM | mortality at 125 µg/mL (Aphis craccivora [2]): 100% | mortality at 500 µg/mL (Aphis craccivora [3]): 100% | mortality at 250 µg/mL (Aphis craccivora [4]): 100%

Cc1ccc(/N=N/C(=C2/NCCN2Cc2ccc(Cl)nc2)[N+](=O)[O-])cc1
mortality at 500 µg/mL (Aphis craccivora [3]): 56.6%

O=[N+]([O-])C(/N=N/c1ccccc1[N+](=O)[O-])=C1\NCCN1Cc1ccc(Cl)nc1
mortality at 500 µg/mL (Aphis craccivora [3]): 8.2%

O=[N+]([O-])C(/N=N/c1ccc([N+](=O)[O-])cc1)=C1\NCCN1Cc1cnc(Cl)s1
mortality at 500 µg/mL (Aphis craccivora [3]): 12.1%

O=[N+]([O-])C(/N=N/c1ccc(Br)cc1)=C1\NCCN1Cc1ccc(Cl)nc1
mortality at 500 µg/mL (Aphis craccivora [3]): 58.3%

CCc1cccc(CC)c1/N=N/C(=C1/NCCN1Cc1cnc(Cl)s1)[N+](=O)[O-]
LC50 (Aphis craccivora [1]): 11.8 µM | mortality at 125 µg/mL (Aphis craccivora [2]): 100% | mortality at 500 µg/mL (Aphis craccivora [3]): 100% | mortality at 250 µg/mL (Aphis craccivora [4]): 100%

O=[N+]([O-])C(/N=N/c1ccccc1)=C1\NCCN1Cc1ccc(Cl)nc1
mortality at 500 µg/mL (Aphis craccivora [3]): 31.2%

O=[N+]([O-])C(/N=N/c1c(Cl)cccc1Cl)=C1\NCCN1Cc1ccc(Cl)nc1
mortality at 500 µg/mL (Aphis craccivora [3]): 6.5%

COc1cccc(OC)c1/N=N/C(=C1/NCCN1Cc1cnc(Cl)s1)[N+](=O)[O-]
LC50 (Aphis craccivora [1]): 14.6 µM | mortality at 125 µg/mL (Aphis craccivora [2]): 100% | mortality at 500 µg/mL (Aphis craccivora [3]): 100% | mortality at 250 µg/mL (Aphis craccivora [4]): 100%

O=[N+]([O-])C(/N=N/c1ccc([N+](=O)[O-])cc1)=C1\NCCN1Cc1ccc(Cl)nc1
mortality at 500 µg/mL (Aphis craccivora [3]): 4.7%

Cc1cc(C)c(/N=N/C(=C2/NCCN2Cc2ccc(Cl)nc2)[N+](=O)[O-])c(C)c1
LC50 (Aphis craccivora [1]): 4.99 µM | mortality at 125 µg/mL (Aphis craccivora [2]): 100% | mortality at 500 µg/mL (Aphis craccivora [3]): 100% | mortality at 250 µg/mL (Aphis craccivora [4]): 100%

O=[N+]([O-])C(/N=N/c1ccc(F)cc1F)=C1\NCCN1Cc1ccc(Cl)nc1
mortality at 500 µg/mL (Aphis craccivora [3]): 12.2%

Cc1cccc(/N=N/C(=C2/NCCN2Cc2ccc(Cl)nc2)[N+](=O)[O-])c1C
mortality at 500 µg/mL (Aphis craccivora [3]): 73.3%

O=[N+]([O-])C(/N=N/c1cccc(F)c1F)=C1\NCCN1Cc1ccc(Cl)nc1
mortality at 500 µg/mL (Aphis craccivora [3]): 25.1%

COc1ccc(/N=N/C(=C2/NCCN2Cc2cnc(Cl)s2)[N+](=O)[O-])cc1
mortality at 500 µg/mL (Aphis craccivora [3]): 11.8%

Cc1cccc(/N=N/C(=C2/NCCN2Cc2cnc(Cl)s2)[N+](=O)[O-])c1C
mortality at 500 µg/mL (Aphis craccivora [3]): 61.7%

Cc1ccccc1/N=N/C(=C1/NCCN1Cc1ccc(Cl)nc1)[N+](=O)[O-]
mortality at 500 µg/mL (Aphis craccivora [3]): 52.5%

O=[N+]([O-])C(/N=N/c1ccc(F)c(Cl)c1)=C1\NCCN1Cc1ccc(Cl)nc1
mortality at 500 µg/mL (Aphis craccivora [3]): 8.6%

O=[N+]([O-])/N=C1\NCCN1Cc1ccc(Cl)nc1 [IMIDACLOPRID]
LC50 (Aphis craccivora [1]): 35 µM | mortality at 125 µg/mL (Aphis craccivora [2]): 100% | mortality at 500 µg/mL (Aphis craccivora [3]): 100% | mortality at 250 µg/mL (Aphis craccivora [4]): 100%

O=[N+]([O-])C(/N=N/c1c(Cl)cccc1Cl)=C1\NCCN1Cc1cnc(Cl)s1
mortality at 500 µg/mL (Aphis craccivora [3]): 18.2%

Cc1cc(C)c(/N=N/C(=C2/NCCN2Cc2cnc(Cl)s2)[N+](=O)[O-])c(C)c1
mortality at 125 µg/mL (Aphis craccivora [2]): 100% | mortality at 500 µg/mL (Aphis craccivora [3]): 100% | mortality at 250 µg/mL (Aphis craccivora [4]): 100%

CCc1cccc(C)c1/N=N/C(=C1/NCCN1Cc1ccc(Cl)nc1)[N+](=O)[O-]
LC50 (Aphis craccivora [1]): 3.74 µM | mortality at 125 µg/mL (Aphis craccivora [2]): 100% | mortality at 500 µg/mL (Aphis craccivora [3]): 100% | mortality at 250 µg/mL (Aphis craccivora [4]): 100%

Cc1cc(C(F)(C(F)(F)F)C(F)(F)F)cc(C)c1/N=N/C(=C1/NCCN1Cc1ccc(Cl)nc1)[N+](=O)[O-]
mortality at 500 µg/mL (Aphis craccivora [3]): 12.2%
